In brackets after ≈: the same amount, converted by molar mass.
Legend:
Assay type in all cases: functional
[1] = system: Staphylococcus aureus; experiment: Antibacterial activity against community-acquired methicillin-resistant panton-valentine leukocidin-positive Staphylococcus aureus isolate 1469 after 24 hrs by modified broth macrodilution method; conditions: isolate 1469, 24 h
Outline: (§1)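 MIC read after 24 h incubation by modified broth macrodilution, validated per CLSI recommendations, against recent clinical MRSA isolates (hospital- and community-acquired, hVISA, VISA, VRSA). Daptomycin tests ran in Mueller-Hinton broth with added calcium.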

[2] = system: Staphylococcus aureus; experiment: Antibacterial activity against vancomycin-susceptible Staphylococcus aureus after 24 hrs by modified broth macrodilution method
Outline: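 MICs determined in recent clinical MRSA isolates by a modified broth macrodilution method per CLSI recommendations, with 24 h incubation. Daptomycin tests used Mueller-Hinton broth supplemented with calcium. Value is the lowest inhibitory drug concentration.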

[3] = system: Staphylococcus aureus; experiment: Antibacterial activity against vancomycin-intermediate Staphylococcus aureus isolate 1014 after 24 hrs by modified broth macrodilution method; conditions: isolate 1014, 24 h; outline: as §1
[4] = system: Staphylococcus aureus; experiment: Antibacterial activity against community-acquired methicillin-resistant panton-valentine leukocidin-positive Staphylococcus aureus isolate 813 after 24 hrs by modified broth macrodilution method; conditions: isolate 813, 24 h; outline: as §1
[5] = system: Staphylococcus aureus; experiment: Antibacterial activity against hospital-acquired methicillin-resistant Staphylococcus aureus isolate 1743 after 24 hrs by modified broth macrodilution method; conditions: isolate 1743, 24 h; outline: as §1
[6] = system: Staphylococcus aureus; experiment: Antibacterial activity against vancomycin-intermediate Staphylococcus aureus isolate 1007 after 24 hrs by modified broth macrodilution method; conditions: isolate 1007, 24 h; outline: as §1
[7] = system: Staphylococcus aureus; experiment: Antibacterial activity against community-acquired methicillin-resistant panton-valentine leukocidin-positive Staphylococcus aureus isolate 815 after 24 hrs by modified broth macrodilution method; conditions: isolate 815, 24 h; outline: as §1
[8] = system: Staphylococcus aureus; experiment: Antibacterial activity against methicillin-resistant Staphylococcus aureus isolate 2003 after 24 hrs by modified broth macrodilution method; conditions: isolate 2003, 24 h; outline: as §1
[9] = system: Staphylococcus aureus; experiment: Antibacterial activity against vancomycin-intermediate Staphylococcus aureus isolate 1984 after 24 hrs by modified broth macrodilution method; conditions: isolate 1984, 24 h; outline: as §1
[10] = system: Staphylococcus aureus; experiment: Antibacterial activity against vancomycin-intermediate Staphylococcus aureus isolate 1005 after 24 hrs by modified broth macrodilution method; conditions: isolate 1005, 24 h; outline: as §1
[11] = system: Staphylococcus aureus; experiment: Antibacterial activity against vancomycin-resistant Staphylococcus aureus isolate 1263 after 24 hrs by modified broth macrodilution method; conditions: isolate 1263, 24 h; outline: as §1
[12] = system: Staphylococcus aureus; experiment: Antibacterial activity against vancomycin-intermediate Staphylococcus aureus isolate 555 after 24 hrs by modified broth macrodilution method; conditions: isolate 555, 24 h; outline: as §1
[13] = system: Staphylococcus aureus; experiment: Antibacterial activity against community-acquired methicillin-resistant panton-valentine leukocidin-negative Staphylococcus aureus isolate 1470 after 24 hrs by modified broth macrodilution method; conditions: isolate 1470, 24 h; outline: as §1
[14] = system: Staphylococcus aureus; experiment: Antibacterial activity against vancomycin-hetero-intermediate Staphylococcus aureus isolate 873 after 24 hrs by modified broth macrodilution method; conditions: isolate 873, 24 h; outline: as §1
[15] = system: Staphylococcus aureus; experiment: Antibacterial activity against vancomycin-resistant Staphylococcus aureus isolate 510 after 24 hrs by modified broth macrodilution method; conditions: isolate 510, 24 h; outline: as §1
[16] = system: Staphylococcus aureus; experiment: Antibacterial activity against hospital-acquired methicillin-resistant Staphylococcus aureus isolate 1776 after 24 hrs by modified broth macrodilution method; conditions: isolate 1776, 24 h; outline: as §1
[17] = system: Staphylococcus aureus; experiment: Antibacterial activity against vancomycin-resistant Staphylococcus aureus isolate 557 after 24 hrs by modified broth macrodilution method; conditions: isolate 557, 24 h; outline: as §1
[18] = system: Staphylococcus aureus; experiment: Antibacterial activity against hospital-acquired methicillin-resistant Staphylococcus aureus isolate 1867 after 24 hrs by modified broth macrodilution method; conditions: isolate 1867, 24 h; outline: as §1
[19] = system: Staphylococcus aureus; experiment: Antibacterial activity against hospital-acquired methicillin-resistant Staphylococcus aureus isolate 1751 after 24 hrs by modified broth macrodilution method; conditions: isolate 1751, 24 h; outline: as §1
[20] = system: Staphylococcus aureus; experiment: Antibacterial activity against community-acquired methicillin-resistant panton-valentine leukocidin-positive Staphylococcus aureus isolate 1472 after 24 hrs by modified broth macrodilution method; conditions: isolate 1472, 24 h; outline: as §1
[21] = system: Staphylococcus aureus; experiment: Antibacterial activity against vancomycin-intermediate Staphylococcus aureus isolate 1011 after 24 hrs by modified broth macrodilution method; conditions: isolate 1011, 24 h; outline: as §1
[22] = system: Staphylococcus aureus; experiment: Antibacterial activity against vancomycin-intermediate Staphylococcus aureus isolate 511 after 24 hrs by modified broth macrodilution method; conditions: isolate 511, 24 h; outline: as §1
[23] = system: Staphylococcus aureus; experiment: Antibacterial activity against hospital-acquired methicillin-resistant Staphylococcus aureus isolate 1808 after 24 hrs by modified broth macrodilution method; conditions: isolate 1808, 24 h; outline: as §1
[24] = system: Staphylococcus aureus; experiment: Antibacterial activity against hospital-acquired methicillin-resistant Staphylococcus aureus isolate 1838 after 24 hrs by modified broth macrodilution method; conditions: isolate 1838, 24 h; outline: as §1
[25] = system: Staphylococcus aureus; experiment: Antibacterial activity against vancomycin-intermediate Staphylococcus aureus isolate 770 after 24 hrs by modified broth macrodilution method; conditions: isolate 770, 24 h; outline: as §1

**Q.** Which MIC [1] does the source give for `Nc1nc(/C(=N/O)C(=O)N[C@@H]2C(=O)N3C(C(=O)O)=C(/C=C4\CCN([C@@H]5CCNC5)C4=O)CS[C@H]23)ns1` [CEFTOBIPROLE] here?
**A.** 1 µg/mL (≈ 1.87 µM)

**Q.** And the MIC [2]?
**A.** 0.5 µg/mL (≈ 0.935 µM)

**Q.** What about the MIC [3] of the same molecule?
**A.** 2 µg/mL (≈ 3.74 µM)

**Q.** And the MIC [4]?
**A.** 1 µg/mL (≈ 1.87 µM)

**Q.** And the MIC [5]?
**A.** 2 µg/mL (≈ 3.74 µM)

**Q.** And the MIC [6]?
**A.** 1 µg/mL (≈ 1.87 µM)

**Q.** What about the MIC [7] of the same molecule?
**A.** 0.5 µg/mL (≈ 0.935 µM)

**Q.** What about the MIC [8] of the same molecule?
**A.** 2 µg/mL (≈ 3.74 µM)

**Q.** What about the MIC [9] of the same molecule?
**A.** 2 µg/mL (≈ 3.74 µM)

**Q.** What about the MIC [10] of the same molecule?
**A.** 1 µg/mL (≈ 1.87 µM)

**Q.** What about the MIC [11] of the same molecule?
**A.** 2 µg/mL (≈ 3.74 µM)

**Q.** What about the MIC [12] of the same molecule?
**A.** 1 µg/mL (≈ 1.87 µM)

**Q.** And the MIC [13]?
**A.** 2 µg/mL (≈ 3.74 µM)

**Q.** And the MIC [14]?
**A.** 2 µg/mL (≈ 3.74 µM)

**Q.** And the MIC [15]?
**A.** 1 µg/mL (≈ 1.87 µM)

**Q.** What about the MIC [16] of the same molecule?
**A.** 2 µg/mL (≈ 3.74 µM)

**Q.** And the MIC [17]?
**A.** 1 µg/mL (≈ 1.87 µM)

**Q.** What about the MIC [18] of the same molecule?
**A.** 2 µg/mL (≈ 3.74 µM)

**Q.** And the MIC [19]?
**A.** 1 µg/mL (≈ 1.87 µM)

**Q.** What about the MIC [20] of the same molecule?
**A.** 1 µg/mL (≈ 1.87 µM)

**Q.** And the MIC [21]?
**A.** 4 µg/mL (≈ 7.48 µM)

**Q.** What about the MIC [22] of the same molecule?
**A.** 2 µg/mL (≈ 3.74 µM)

**Q.** And the MIC [23]?
**A.** 1 µg/mL (≈ 1.87 µM)

**Q.** What about the MIC [24] of the same molecule?
**A.** 2 µg/mL (≈ 3.74 µM)

**Q.** And the MIC [25]?
**A.** 2 µg/mL (≈ 3.74 µM)

Source: ChEMBL document CHEMBL1255424, “Antistaphylococcal activity of ACHN-490 tested alone and in combination with other agents by time-kill assay” (2010)
